OX1R antag-1 = OX1R (HCRTR1) antagonists, primary screen, fluorescence, CHO/OX1R cells, Fluo-8 calcium, orexin A; Fluo-8 calcium fluorescence; Orexin/Hypocretin receptor type 1 (Homo sapiens), O43613; AID 434989, 2010; inhibition, % at 5 µM; 0.43% of 330,000 active;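 active = inhibition above its plate's threshold, mean inhibition of all tested compounds on the plate plus 3 SD, cut at about 37% in these data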;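 also: 0% = orexin A challenge wells and 100% = SB-334867-A antagonist wells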
Target sequence (O43613 whole entry, looked up): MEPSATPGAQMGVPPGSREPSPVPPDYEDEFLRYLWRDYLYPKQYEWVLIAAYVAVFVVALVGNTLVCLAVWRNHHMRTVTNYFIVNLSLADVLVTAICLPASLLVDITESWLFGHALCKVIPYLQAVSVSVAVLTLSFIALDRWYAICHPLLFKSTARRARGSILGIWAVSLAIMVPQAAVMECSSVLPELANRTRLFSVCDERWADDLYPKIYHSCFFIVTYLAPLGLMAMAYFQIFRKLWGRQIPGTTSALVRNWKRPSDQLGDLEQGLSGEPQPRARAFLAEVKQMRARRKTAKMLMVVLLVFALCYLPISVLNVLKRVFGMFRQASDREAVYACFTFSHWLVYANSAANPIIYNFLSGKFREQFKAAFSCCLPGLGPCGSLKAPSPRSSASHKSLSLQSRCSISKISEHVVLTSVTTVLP
TAAR1 agonist = human TAAR1 agonists, primary screen, Fluo-8 calcium fluorescence, CHO RD-HGA16 cells. Trace amine-associated receptor 1 (Homo sapiens), Q96RJ0. vehicle wells 0%, saturating PEA agonist 100%. activation, % at 3 µM. 0.99% of 360,000 active;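 active = activation above the mean activation of all test compounds in the run plus 3 SD, cut at about 38% in these data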
Target sequence (Q96RJ0 whole entry, looked up): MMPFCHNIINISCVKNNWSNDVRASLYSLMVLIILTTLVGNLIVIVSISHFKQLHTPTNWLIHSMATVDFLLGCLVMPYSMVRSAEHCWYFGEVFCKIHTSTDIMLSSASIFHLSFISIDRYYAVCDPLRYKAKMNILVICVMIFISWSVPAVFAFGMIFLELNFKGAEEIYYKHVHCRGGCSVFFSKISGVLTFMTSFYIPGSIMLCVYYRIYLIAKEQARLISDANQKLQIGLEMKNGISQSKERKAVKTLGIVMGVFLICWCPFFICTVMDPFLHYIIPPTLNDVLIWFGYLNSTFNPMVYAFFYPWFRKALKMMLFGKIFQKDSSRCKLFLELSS
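Repeats: no replicates (n 1) | Material: CHO-derived RD-HGA16 cells with stable Gα16 and human TAAR1 | Technique: Kinetic Fluo-8 calcium fluorescence | Schedule: 17-24 h seeding, 75 min 37 °C dye, 30 min RT | Evaluation: % activation from peak over basal fluorescence ratio, DMSO-to-PEA scaled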
OX1R antag-2 = antagonists of human orexin 1 receptor (OX1R) | 1.8% of 330,000 active | inhibition, % at 6.6 µM | OX1R-expressing cells, FRET antagonist read-out; in the data active = inhibition mostly above about 38%, no sharp cut-off; inactive = mostly below about 40%;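 also: 0% = agonist challenge alone and 100% = reference antagonist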
GalR3 antagonist = GalR3 antagonists in HEK293 cells, primary screen, cell-based, fluorescence readout. 0.44% of 360,000 active. inhibition, % at 3 µM. AID 651719, 2012. HEK293 GalR3-CNG cAMP membrane potential fluorescence; galR3 body fused to GalR1 C-terminus. Galanin receptor type 3 (Homo sapiens), O60755;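 active = inhibition above the screen-wide average plus 3 SD, cut at about 13% in these data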;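 also: forskolin and galanin both at EC90 stimulate the cells; cAMP rise reported by CNG channel membrane potential dye signal; 0% = forskolin plus galanin with DMSO and 100% = forskolin alone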
TAAR1 antag = human TAAR1 antagonists, primary screen, Fluo-8 calcium fluorescence, CHO RD-HGA16 cells | Trace amine-associated receptor 1 (Homo sapiens), Q96RJ0 | AID 624466, 2012 | antagonist | inhibition, % at 3 µM | 1.5% of 360,000 active;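 active = inhibition above a per-plate cutoff, the mean inhibition of test compounds on that plate plus 3 SD, cut at about 49% in these data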;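 also: 0% = DMSO plus EC80 beta-PEA response and 100% = DMSO alone without agonist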
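Test system: RD-HGA16 CHO cells with stable hTAAR1 and Gα16 / Probe or stimulus: EC80 β-phenethylamine stimulus / Times: seeding 17-24 h prior, 75-min 37 °C, 30-min RT dye loading / Detection: Fluo-8 calcium-sensitive fluorescence / Read-out basis: % inhibition scaled between DMSO and EC80 PEA controls / Repeats: singlicate, one well per test compound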
CHO parental Ca = ATP-evoked calcium signal inhibitors, parental CHO, primary screen, counter-screen for OX1R antagonist project, cell-based, fluorescence, Fluo-8 calcium dye; parental CHO-K1, ATP-induced calcium, Fluo-8 fluorescence; inhibition, % at 5.6 µM; 0.63% of 330,000 active;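 active = inhibition above that plate's mean sample inhibition plus 3 SD, cut at about 26% in these data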;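 also: 0% = ATP-challenged DMSO wells and 100% = DMSO wells without ATP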
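material = parental CHO cells | also added = ATP as calcium-mobilizing challenge | dosing = single point at 5.6 µM | detection = intracellular calcium via Fluo-8 no-wash fluorescent dye | read-out = % inhibition | benchmarks = low control ATP plus DMSO, high control DMSO only | repeats = one well per compound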
An asterisk follows results filed as active. A selection: hits, their analogues and other compounds. The true share with any hit is near 4.3%.

Results for COCCCN1C(=O)C(CC(=O)NC2CC2)CC(C(=O)N2CCOCC2)=C1C (stereo not drawn) ?
TAAR1 agonist: 0.8; GalR3 antagonist: -4.0; TAAR1 antag: -22.8

How did Cc1c(C(=O)NCc2ccc3c(c2)OCO3)oc2ccccc12 do in these assays?
OX1R antag-1: -3.3; TAAR1 agonist: 9.2; OX1R antag-2: 45.0*; GalR3 antagonist: -0.1; TAAR1 antag: 4.0; CHO parental Ca: -8.6

What do the screens show for `Nc1[nH]c(C(=O)c2ccccc2)c(-c2cc(F)ccc2Br)c1C(=O)NCCc1c[nH]c2ccccc12`?
TAAR1 agonist: 1.5; GalR3 antagonist: -7.8; TAAR1 antag: 1.2

Results for CC(C)CN(C(=O)c1ccc(F)cc1F)c1c(N)n(CC(C)C)c(=O)[nH]c1=O ?
OX1R antag-1: -3.0; TAAR1 agonist: 0.9; OX1R antag-2: 15.0; GalR3 antagonist: -7.2; TAAR1 antag: -15.1; CHO parental Ca: -8.0

How did C/C=C(/C)C(=O)OC1CC(C)(C)C[C@H]2C3=CC[C@@H]4[C@@]5(C)CCC(O[C@@H]6O[C@@H](C(=O)O)[C@@H](O)C(O[C@@H]7OC[C@H](O)[C@@H](O)[C@@H]7O[C@@H]7OC(CO)C(O)[C@@H](O)[C@@H]7O)C6O[C@@H]6OC(CO)C(O)C(O)C6O)[C@@](C)(CO)[C@@H]5CC[C@]4(C)[C@]3(C)CC(O)[C@@]12CO (stereo partly drawn) do in these assays?
OX1R antag-1: 104.3*; OX1R antag-2: 24.5; CHO parental Ca: 100.8*

What do the screens show for `O=C(COC(=O)c1cnccn1)c1ccc([N+](=O)[O-])cc1`?
OX1R antag-1: -1.5; TAAR1 agonist: 0.3; OX1R antag-2: 44.0*; GalR3 antagonist: -4.3; TAAR1 antag: -2.9; CHO parental Ca: -5.7

How did Cc1ccc(SCCNC(=S)Nc2cc(C)cc(C)c2)cc1 do in these assays?
OX1R antag-1: -3.1; TAAR1 agonist: 10.7; OX1R antag-2: 44.0; GalR3 antagonist: -0.9; TAAR1 antag: 65.0*; CHO parental Ca: -13.2

What do the screens show for `CCOc1ccc(S(=O)(=O)/N=C(/Nc2ccc(C)c(S(=O)(=O)N3CCOCC3)c2)c2ccccc2)cc1`?
OX1R antag-1: -12.6; TAAR1 agonist: 7.0; OX1R antag-2: 1.9; GalR3 antagonist: -4.6; TAAR1 antag: 8.4; CHO parental Ca: -18.9

How did O=C(CSc1cn(CCNC(=O)c2cccs2)c2ccccc12)NCc1ccccc1 do in these assays?
OX1R antag-1: -4.8; TAAR1 agonist: 1.1; OX1R antag-2: 41.2*; TAAR1 antag: 32.7; CHO parental Ca: -14.8

What do the screens show for `CC(C)(C)NC(=O)C1c2ccccc2OCC(=O)N1Cc1ccc2c(c1)OCO2` (stereo not drawn)?
TAAR1 agonist: 0.3; GalR3 antagonist: -1.3; TAAR1 antag: 4.0

Results for C[C@H]1CN([C@@H](C)CO)C(=O)CCCn2cc(nn2)CO[C@@H]1CN(C)C(=O)Nc1cccc(Oc2ccccn2)c1 ?
TAAR1 agonist: 2.4; GalR3 antagonist: -7.0; TAAR1 antag: 1.3

Results for Cc1nc2ccc(C(=O)Nc3ccc(N(C)C)cc3)cc2s1 ?
OX1R antag-1: 3.5; TAAR1 agonist: 0.8; OX1R antag-2: 60.8*; GalR3 antagonist: 3.0; TAAR1 antag: 12.1; CHO parental Ca: -14.9

How did C/C(CC(C)C)=N\Nc1ccc(S(N)(=O)=O)cc1[N+](=O)[O-] do in these assays?
OX1R antag-1: -7.5; TAAR1 agonist: 1.1; OX1R antag-2: 23.6; GalR3 antagonist: -8.0; TAAR1 antag: 7.6; CHO parental Ca: 16.6

Results for Cc1ccccc1OCCn1ccnc1 ?
OX1R antag-1: -1.3; TAAR1 agonist: 1.4; OX1R antag-2: 2.7; GalR3 antagonist: -9.6; TAAR1 antag: 2.5; CHO parental Ca: -1.3

Results for O=c1oc2cc(O[C@@H]3OC[C@@H](O)[C@H](O)[C@H]3O)ccc2c2ccccc12 ?
OX1R antag-1: -3.5; TAAR1 agonist: 3.4; OX1R antag-2: 2.1; GalR3 antagonist: -7.0; TAAR1 antag: -6.4; CHO parental Ca: 1.4

What do the screens show for `CC(Sc1nc(N)cc(=O)[nH]1)C(=O)Nc1sc2c(c1C#N)CCCC2` (stereo not drawn)?
OX1R antag-1: 30.9; TAAR1 agonist: 9.3; OX1R antag-2: 11.1; GalR3 antagonist: -1.1; TAAR1 antag: 10.2; CHO parental Ca: 34.3*

What do the screens show for `O=C1C2C3C=CC(C3)C2C(=O)N1c1ccc(N2CCN(c3ccccn3)CC2)c([N+](=O)[O-])c1` (stereo not drawn)?
OX1R antag-1: 28.8; TAAR1 agonist: 7.7; OX1R antag-2: 44.8; GalR3 antagonist: -2.2; TAAR1 antag: 23.9; CHO parental Ca: 63.2*

Results for CCN(CC)S(=O)(=O)c1ccc(/C=C/C(=O)OCC(=O)Nc2cccc3ccccc23)cc1 ?
OX1R antag-1: -8.4; TAAR1 agonist: 1.6; OX1R antag-2: 17.8; GalR3 antagonist: -5.5; TAAR1 antag: 1.3; CHO parental Ca: -10.2

Results for Cc1nc2ccccc2n1CCc1ccccc1 ?
OX1R antag-1: -7.7; TAAR1 agonist: 5.2; OX1R antag-2: 8.8; GalR3 antagonist: -2.5; TAAR1 antag: -0.9; CHO parental Ca: -12.0

How did CC1=CC(C)(C)N(S(=O)(=O)c2ccc(C)cc2)c2cc(C)ccc21 do in these assays?
OX1R antag-1: 1.3; TAAR1 agonist: 1.3; OX1R antag-2: 17.6; GalR3 antagonist: -1.2; TAAR1 antag: 38.8; CHO parental Ca: 48.8*

What do the screens show for `CC(=O)N1CCN(c2ccc(N3CCN(Cc4ccccc4)[C@@H](C)C3)c(C)c2)[C@@H](C)C1`?
TAAR1 agonist: 1.6; GalR3 antagonist: -1.0; TAAR1 antag: -10.8

How did C=CCCC1CN(Cc2ccc(OC)cc2)S(=O)(=O)c2c(Oc3ccc(OC)cc3)cccc2O1 (stereo not drawn) do in these assays?
TAAR1 agonist: 0.3; GalR3 antagonist: -4.9; TAAR1 antag: 14.4

Results for COc1cc(C[C@@H]2C(=O)OC[C@H]2Cc2ccc(OC)c(OC)c2)ccc1O ?
OX1R antag-1: 32.6; TAAR1 agonist: 16.1; OX1R antag-2: 12.1; GalR3 antagonist: 102.3*; TAAR1 antag: 13.7; CHO parental Ca: 12.8

How did COC(=O)[C@@H](Cc1ccc(O)cc1)NC(=O)[C@H]1O[C@@H](n2cnc3c(=O)[nH]c(N)nc32)[C@H](O)[C@@H]1O do in these assays?
TAAR1 agonist: 0.8; GalR3 antagonist: -4.5; TAAR1 antag: -13.9

What do the screens show for `C=CCNc1nc(-c2sc(NC(=O)C(C)(C)C)nc2C)c(-n2cc(-c3ccccc3)nn2)s1`?
TAAR1 agonist: 7.2; GalR3 antagonist: -7.1; TAAR1 antag: 61.1*

How did CC(C)(C)OC(=O)N1CCCC(C(=O)Nc2cccc(C(=O)NCCCCc3ccccc3)c2)C1 (stereo not drawn) do in these assays?
TAAR1 agonist: 12.0; GalR3 antagonist: 4.1; TAAR1 antag: 55.6*

What do the screens show for `O=C(c1cc(-c2ccccc2)nc2ccccc12)N1N=C(C(F)F)CC1(O)C(F)F` (stereo not drawn)?
OX1R antag-1: -25.8; TAAR1 agonist: 7.0; OX1R antag-2: 18.7; GalR3 antagonist: -2.6; TAAR1 antag: 0.5; CHO parental Ca: -26.6

High-throughput results from PubChem.
